# Measurements from ChEMBL document CHEMBL4513216, “Probing the Open Global Health Chemical Diversity Library for Multistage-Active Starting Points for Next-Generation Antimalarials” (ACS Infect Dis, 2020).
# Assay: Toxicity liver stage against HepG2, at 10uM
# Format: cell-based
# Design: test concentration 10 uM, cell line HepG2-A16-CD81EGFP
# Settings: human, HepG2-A16-CD81EGFP cells; read-out: INHIBITION
# How it was run: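 Uninfected HepG2-A16-CD81EGFP cells, 3 × 10^3 per well, 1536-well, plated on prespotted compound at 10 μM final, parasite-free screening media added to match infected plates; puromycin 10 μM positive, DMSO 0.5% negative; run in parallel with 48 h PbLuc assay at 37 °C, 5% CO2; viability by CellTiter-Glo luminescence, normalized to controls.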
row,Structure (SMILES),cytotoxicity at 10 µM
1,CC(C)CC(NC(=O)OC(C)(C)C)C(N)=O (stereo unspecified),3.29%
2,Cc1nc(Oc2ccccc2Cl)sc1C(=O)O,-11.9%
3,CC1=Nc2c(c(=O)[nH]n2C2CCCCC2)C(c2cccnc2)S1 (stereo unspecified),6.72%
4,CC1=Nc2c(c(=O)[nH]n2C2CCCC2)C(c2cccnc2)S1 (stereo unspecified),-0.955%
5,Cc1nccn1CC1CCN(C(=O)c2cccs2)CC1,-14.2%
6,COc1ccc(S(=O)(=O)NCCn2cnc(C)cc2=O)cc1C,7.69%
7,CC1c2ncc(COCC3CC3)n2CCN1S(=O)(=O)N(C)C (stereo unspecified),18.4%
8,COCCO[C@H]1CCN(C(=O)c2ccoc2C)[C@H]1Cc1cnn(C)c1,-6.98%
9,O=C([C@@H]1C[C@@H]2CCN(Cc3ccco3)C[C@H]2O1)N1CCCO1,4.78%
10,COc1ccc(-c2cc3nn(CC(N)=O)c(=O)n3c(C)n2)cc1,-5.29%
11,CC(C)N1C(=O)CC(N2CCN(c3ccc(F)cc3)CC2)C1=O (stereo unspecified),8.44%
12,CCOc1nc2cccnc2n(CC(=O)NCCOC)c1=O,-7.84%
13,O=c1ccc(-c2cccs2)nn1CN1CCCCCC1,-5.51%
14,COCc1cnc2n1CCN(C(=O)C1=CCCCC1)C2C (stereo unspecified),-2.93%
15,CCN(Cc1ccncc1)S(C)(=O)=O,14.4%
16,CCCc1noc(C2CCN(C(=O)C3CCCO3)CC2)n1 (stereo unspecified),0.12%
17,COCc1cccc(S(=O)(=O)Nc2ncc(C)s2)c1,-8.13%
18,O=C1CCC(c2nc(C3CCN(C(=O)C4CC4)CC3)no2)N1 (stereo unspecified),-1.7%
19,CC(=O)NCCc1cc2nc(-c3ccncc3)ccn2n1,2.95%
20,Cc1cc(C(F)(F)F)nc(C2(C)CCCN2CC(N)=O)n1 (stereo unspecified),6.62%
21,CC(C)(C)c1nnc2n1C(C(=O)N1CCN(c3ncccn3)CC1)CC2 (stereo unspecified),-7.46%
22,CN1CCN(c2ccccc2CNC(=O)Cc2ccccc2F)CC1,-1.1%
23,COc1ccc2nc(C3CC3)cc(C(=O)NCC(=O)N(C)C)c2c1,-3.41%

row,Structure (SMILES),cytotoxicity at 10 µM
1,Cc1cc(C(F)(F)F)c2c(=O)n(Cc3ccon3)n(C)c2n1,5.85%
2,CCCC(=O)Nc1cnn(CC(=O)Nc2ccc(SC)cc2)c1,-8.81%
3,CCOc1ccc(C(=O)NCc2ccnc(N3CCN(C)CC3)c2)cn1,0.935%
4,N#Cc1ccc(NCCS(=O)(=O)N2CCc3ccccc32)nc1,-8.69%
5,CC(C)c1noc(CNc2cccc(-c3nnnn3C)c2)n1,-5.47%
6,CCCC(=O)N1CCCN(C(=O)Nc2ccc(C)s2)CC1,-1.24%
7,CC(C)c1cc(C(=O)N2CCN(Cc3ccco3)CC2)n[nH]1,2.18%
8,CCCc1n[nH]c(C2CN(C(=O)c3cc(C4CC4)on3)CCO2)n1 (stereo unspecified),0.471%
9,Cc1cc(C)n(CC2CN(Cc3ccc4c(c3)OCCO4)CCO2)n1 (stereo unspecified),-22.3%
10,N#CC1(NC(=O)COC(=O)Cn2cccn2)CCCC1,8.89%
11,CCC(C)NC(=O)c1cc(S(N)(=O)=O)c(Br)s1 (stereo unspecified),-4.38%
12,CC(C)(C)NS(=O)(=O)c1ccccc1CNCc1cccc(O)c1,-7.43%
13,Cc1nc2n(n1)CC(NCC(=O)NCC1(c3ccccc3)CC1)CC2 (stereo unspecified),-6.52%
14,O=C(C1CCCN(Cc2cccc(F)c2)C1)N1CCc2sccc2C1 (stereo unspecified),-0.23%
15,CCOC1CCCN(C(=O)c2[nH]nc(C3CC3)c2Br)C1 (stereo unspecified),-5.4%
16,Cc1[nH]ncc1C(C)NCc1cccnc1 (stereo unspecified),-0.98%
17,Cc1cc(C)c(CCNC(=O)NCCCC(N)=O)c(C)c1,-1.24%
18,CC(Cn1cccn1)NC(=O)N(C)Cc1ccc(C(N)=O)cc1 (stereo unspecified),3.37%
19,CC(C(=O)N(C)C1CCCCC1)S(=O)(=O)Cc1csc(-c2cccs2)n1 (stereo unspecified),-4.27%
20,CC1CN(C)CCN1C(=O)Nc1nc(-c2ccco2)cs1 (stereo unspecified),-5.02%
21,CCC1CN(C)c2ccccc2CN1C(=O)Nc1ccc(C)cc1 (stereo unspecified),4.01%
22,Cc1cnc(CN(Cc2ccccc2)CC2CCOCC2)cn1,15.6%
23,COc1ccc(C(=O)NS(C)(=O)=O)cc1-c1ccccc1,-0.0142%

row,Structure (SMILES),cytotoxicity at 10 µM
1,O=C(NCCNc1ncccn1)N1CCCC(C(F)(F)F)C1 (stereo unspecified),1.05%
2,CC(C)NC(=O)N1CCC(n2ccc(C(F)(F)F)n2)CC1,3.02%
3,Cc1cccc(CNC(=O)CNc2cc(CO)ccc2Cl)c1,1.73%
4,CN(C)c1ccc(CNC(=O)c2ccc(Cl)cc2F)cc1,-8.33%
5,Cc1cc(CNC(=O)N2CCN(c3ccccc3)CC2)no1,5.27%
6,Cc1cccc(S(=O)(=O)N2Cc3nccn3CC(CN(C)C)C2)c1 (stereo unspecified),-105%
7,COCCN1C[C@@H]2CN(c3cnccn3)C[C@@H]2C1=O,-104%
8,CNC(=O)c1nc2c(s1)CCN(C(=O)Cc1ccc(OC)cc1)CC2,4.76%
9,Cc1nnc([C@@H]2CC[C@@H]3[C@@H](CCN3S(=O)(=O)c3cccnc3)O2)o1,0.462%
10,CCCOC1CCCN(c2ccnc(C(=O)NCc3ccco3)c2)C1 (stereo unspecified),5.58%
11,O=C(c1ccoc1)N1CCc2ncnc(NCc3ccccn3)c2CC1,0.224%
12,Cc1ccc(-c2nc3cc(S(=O)(=O)N4CCCC4)ccc3n2C)o1,1.38%
13,COCCNC(=O)CCC1CCN(Cc2cccc(SC)c2)CC1,14.6%
14,Cc1nn(C)cc1C(=O)N1CCCC(c2nccn2CC2CCC2)C1 (stereo unspecified),2.52%
15,CSCC(=O)N[C@H]1CC[C@H](Nc2nccc(-c3ccncc3)n2)C1,11.8%
16,Cn1c(N2CC[C@H](O)C2)nc2cc(C(N)=O)ccc21,5.83%
17,Cc1cc(C)c2[nH]c(=O)c(CN3CCC(O)(CN(C)C)C3)cc2c1 (stereo unspecified),-2.99%
18,CN(CCCc1nccn1C)c1nccc(-c2cc(C(=O)O)ccn2)n1,-4.9%
19,CCn1c(C)nnc1SCCNc1cc(N2CCOCC2)ncn1,0.801%
20,COc1ccccc1OC1CN(C(=O)C(c2ccc(F)cc2)N(C)C)C1 (stereo unspecified),1.42%
21,COc1ccc(C(=O)N2CCC(Oc3ccc(C)cc3)(C(=O)O)CC2)o1,9.68%
22,CN(C)C(=O)N1CCN(Cc2ccc3occc3c2)[C@H]2CS(=O)(=O)C[C@H]21,-4.37%
23,Cc1n[nH]c(C)c1CN1CCC(c2cc(C(C)C)n[nH]2)CC1,-6.88%

row,Structure (SMILES),cytotoxicity at 10 µM
1,CCCc1nc(CN(CC)Cc2ccc(O)c(C(=O)O)c2)no1,-6.33%
2,Cn1cc2ncn(CCCOc3cccnc3)c(=O)c2n1,-5.18%
3,O=C1NC2(CCN(C(=O)c3ccc(Cl)cc3)CC2)CC1c1ccccc1 (stereo unspecified),-12.2%
4,COCc1nc(N2CCC(CCO)CC2)c2cnn(C)c2n1,1.22%
5,O=C(COCc1ccccc1)N1CCN(c2ccc(Cl)cn2)CC1,-5.98%
6,COc1ccc(O)c(C(=O)NCC2CCCN(C3CCOCC3)C2)c1 (stereo unspecified),-3.23%
7,COc1ncc(-c2ccc(NC(C)=O)cc2)c(OC)n1,-8.64%
8,Cc1cccc2sc(NC(=O)CN3CCC(C)CC3)nc12,2.89%
9,CNc1cc(CNC(=O)c2ccccc2)nc(-c2ccncc2)n1,0.462%
10,COc1c(C2CCCN2C(=O)c2cc(C)on2)c(C)nn1C (stereo unspecified),0.407%
11,COc1ccc(S(=O)(=O)NC(=O)COC2CCCCC2)cc1,-1.64%
12,CCOc1ccc(Cl)c(C(=O)N2CCN(CC(O)CC)CC2)n1 (stereo unspecified),-4.85%
13,CC(C)c1ncncc1C(=O)N1CCCN(Cc2ccccc2)CC1,-6.9%
14,Cc1cc(CN2CCN(C(=O)NCc3cccs3)CC2)on1,-1.68%
15,CC1CN(CCOc2ccccc2C#N)CCN1Cc1nccn1C (stereo unspecified),-10.8%
16,COc1cc(C(=O)N(Cc2cnn(C)c2)C(C)C)ccc1C,-3.14%
17,CNc1nc(CNC(=O)Nc2cccc(C(C)OC)c2)cs1 (stereo unspecified),-13.3%
18,CC(C)N1CCN(C(=O)c2ccc(Cn3ccccc3=O)o2)CC1,-13.1%
19,Cc1noc(C)c1CN(C)C(=O)NC1CCCN(S(C)(=O)=O)C1 (stereo unspecified),-13.9%
20,Clc1cccc(OCCCN2CCOC(Cn3cncn3)C2)c1 (stereo unspecified),-3.78%
21,COCc1nc(CN2CCOC(CNc3cccnn3)C2)cs1 (stereo unspecified),-4.71%
22,CCc1nc(CN(C)C2CCN(CCn3cccn3)C2)no1 (stereo unspecified),-2.21%
23,CN1CCN(C(=O)c2cnn(-c3ccccc3Cl)c2)CC1,-5.51%

row,Structure (SMILES),cytotoxicity at 10 µM
1,COCCc1noc(CN(C)C(=O)c2cccc(N3CCCC3=O)c2)n1,-9.91%
2,Cc1cc(C2CCCN(C(=O)c3ccc(C)[nH]c3=O)C2)n[nH]1 (stereo unspecified),-5.65%
3,Cn1cc(-c2nc(CN3CCc4c(ncn4C4CC4)C3)cs2)cn1,-17.6%
4,CCc1ccc(OCC(O)CN2CCN(S(C)(=O)=O)CC2)cc1 (stereo unspecified),7.07%
5,CN(C)c1cc(CNC(=O)c2ccc(=O)[nH]n2)ccn1,0.962%
6,Cc1cnn(CC2CCCN2C(=O)CCc2ccsc2)c1 (stereo unspecified),-1.64%
7,c1ccc(CN2CCOC3(CCN(c4ncccn4)CC3)C2)nc1,-2.42%
8,CN(C)CCN1CCOCC2(C1)CN(Cc1nccs1)CCO2 (stereo unspecified),6%
9,Cc1ccc(CN2CCOC3(COCCN(Cc4ccncc4)C3)C2)o1 (stereo unspecified),-109%
10,COC[C@@H]1CCC[C@@]12CN(Cc1ccc(C)s1)CCO2,6.76%
11,Cc1nc(CN2CCC3(CC2)CC(=O)N(C)c2ccccc23)cs1,0.0115%
12,CN1[C@H](CN2CCCC2)C[C@@H]2CN(C(=O)c3cccn3C)CC[C@@H]21,5.57%
13,COc1nn(C)c2c1CCCN(C(=O)c1cccc3cccnc13)C2,-104%
14,COCCN1C[C@@H]2CN(Cc3cccc(C)n3)C[C@@H]2C1=O,6.66%
15,O=C(Cc1cccc(F)c1)N1CCc2ncnc(NC3CC3)c2CC1,-98.5%
16,COCCN1C(=O)CCC12CCN(c1ncc(F)cn1)CC2,0.632%
17,CC(C)=CCN1C[C@@H]2CC[C@H]1CN(C(=O)CSc1ccncc1)C2,-0.591%
18,O=C(CCn1cncn1)N1C[C@@H]2CC[C@H]1CN(Cc1cccnc1)C2,7.39%
19,CNc1ccccc1C(=O)N(C)CCc1ccccc1,-1.76%
